Activity calls are given as the source filed them. The rule behind the calls is not given here.
Experiments:
[1] = biological target: Serine/threonine-protein kinase MRCK alpha (Homo sapiens) (UniProt Q5VT25); test: Activity of human MRCKalpha kinase at 1 uM
[2] = biological target: Rho-associated protein kinase 1 (Homo sapiens) (UniProt Q13464); test: Activity of human ROCK1 kinase at 1 uM
Procedure, shortened: (§1)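 Single-point screen in a 226-kinase panel run by an outside service. Test compound at 1 μM with ATP at 10 μM in every assay. Other assay conditions are not given.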

[3] = biological target: Serine/threonine-protein kinase BRSK1 (Homo sapiens) (UniProt Q8TDC3); test: Activity of human BrSK1 kinase at 1 uM
[4] = test system: PC-3; test: Cell cycle arrest in human PC3 cells by accumulation at G1 phase at 4 uM after 48 hrs by flow cytometry relative to control; format: functional
Procedure, shortened: (§2)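 DNA content profiles by flow cytometry of PC-3 prostate tumor cells exposed to drug diluted in DMSO for 24 or 48 h. Phase distribution was compared with DMSO-treated control cells.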

[5] = test system: PC-3; test: Antitumor activity against human PC3 cells xenografted into athymic nude NCR nu/nu mouse at 10 mg/kg, po BID after 21 days relative to control; format: functional
Procedure, shortened: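 Oral dosing for 21 days in 10% hydroxypropyl-β-cyclodextrin/5% sodium bicarbonate. Caliper volumes, L × W2 × 0.5. TGI = (Δcontrol − Δtreated average volume) × 100/Δcontrol.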

[6] = biological target: Mitogen-activated protein kinase 8 (Homo sapiens) (UniProt P45983); test: Activity of human JNK1-alpha-1 kinase at 1 uM
Sequence of Mitogen-activated protein kinase 8 (Homo sapiens) (P45983 whole entry): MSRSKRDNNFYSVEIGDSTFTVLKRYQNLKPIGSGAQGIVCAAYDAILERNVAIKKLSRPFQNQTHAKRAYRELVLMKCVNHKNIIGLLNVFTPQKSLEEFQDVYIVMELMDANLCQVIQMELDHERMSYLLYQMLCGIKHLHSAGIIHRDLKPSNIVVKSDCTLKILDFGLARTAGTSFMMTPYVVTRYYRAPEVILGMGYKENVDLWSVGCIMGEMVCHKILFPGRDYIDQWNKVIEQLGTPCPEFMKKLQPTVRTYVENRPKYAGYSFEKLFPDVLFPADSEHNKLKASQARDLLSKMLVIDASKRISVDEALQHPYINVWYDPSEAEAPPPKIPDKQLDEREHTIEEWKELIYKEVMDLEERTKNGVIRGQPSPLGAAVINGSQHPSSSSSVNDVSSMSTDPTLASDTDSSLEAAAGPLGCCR
Procedure, shortened: (§3)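 Single-point kinase profiling: each kinase in a 226-kinase panel tested with compound at 1 μM and ATP at 10 μM in every assay, run by an external screening service.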

[7] = organism: Homo sapiens; test: Activity of human CaMK1 kinase at 1 uM
[8] = test system: PC-3; test: Induction of apoptosis in human PC3 cells assessed as PARP cleavage at 0.25 uM after 48 hrs by Western blot method; format: functional, cell-based
[9] = test system: DLD-1; test: Antiproliferative activity against human DLD1 cells after 96 hrs by BrdU cell proliferation ELISA; format: functional, cell-based; conditions: DLD-1, 96 h
Procedure, shortened: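 BrdU incorporation proliferation assay on cultured human tumor lines; IC50 values derived from growth inhibition.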

[10] = test system: PC-3; test: Cell cycle arrest in human PC3 cells by accumulation at >4N phase at 1 uM after 48 hrs by flow cytometry relative to control; format: functional
[11] = biological target: LIM domain kinase 1 (Homo sapiens) (UniProt P53667); test: Activity of human LIMK1 kinase at 1 uM
[12] = biological target: Tyrosine-protein kinase receptor UFO (Homo sapiens) (UniProt P30530); test: Inhibition of Axl kinase at 1 uM
Procedure, shortened: (§4)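 Single-point screen within a 226-kinase panel, with compound at 1 μM and ATP at 10 μM in all assays.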

[13] = biological target: BDNF/NT-3 growth factors receptor (Homo sapiens) (UniProt Q16620); test: Activity of human TrkB kinase at 1 uM
Procedure, shortened: (§5)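 Single-concentration screen across a 226-kinase panel run by an outside provider; test compound at 1 μM with 10 μM ATP in every assay. Other conditions not detailed.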

[14] = biological target: Discoidin domain-containing receptor 2 (Homo sapiens) (UniProt Q16832); test: Activity of human DDR2 kinase at 1 uM
Sequence of Discoidin domain-containing receptor 2 (Homo sapiens) (Q16832 whole entry, the tested form may be a part): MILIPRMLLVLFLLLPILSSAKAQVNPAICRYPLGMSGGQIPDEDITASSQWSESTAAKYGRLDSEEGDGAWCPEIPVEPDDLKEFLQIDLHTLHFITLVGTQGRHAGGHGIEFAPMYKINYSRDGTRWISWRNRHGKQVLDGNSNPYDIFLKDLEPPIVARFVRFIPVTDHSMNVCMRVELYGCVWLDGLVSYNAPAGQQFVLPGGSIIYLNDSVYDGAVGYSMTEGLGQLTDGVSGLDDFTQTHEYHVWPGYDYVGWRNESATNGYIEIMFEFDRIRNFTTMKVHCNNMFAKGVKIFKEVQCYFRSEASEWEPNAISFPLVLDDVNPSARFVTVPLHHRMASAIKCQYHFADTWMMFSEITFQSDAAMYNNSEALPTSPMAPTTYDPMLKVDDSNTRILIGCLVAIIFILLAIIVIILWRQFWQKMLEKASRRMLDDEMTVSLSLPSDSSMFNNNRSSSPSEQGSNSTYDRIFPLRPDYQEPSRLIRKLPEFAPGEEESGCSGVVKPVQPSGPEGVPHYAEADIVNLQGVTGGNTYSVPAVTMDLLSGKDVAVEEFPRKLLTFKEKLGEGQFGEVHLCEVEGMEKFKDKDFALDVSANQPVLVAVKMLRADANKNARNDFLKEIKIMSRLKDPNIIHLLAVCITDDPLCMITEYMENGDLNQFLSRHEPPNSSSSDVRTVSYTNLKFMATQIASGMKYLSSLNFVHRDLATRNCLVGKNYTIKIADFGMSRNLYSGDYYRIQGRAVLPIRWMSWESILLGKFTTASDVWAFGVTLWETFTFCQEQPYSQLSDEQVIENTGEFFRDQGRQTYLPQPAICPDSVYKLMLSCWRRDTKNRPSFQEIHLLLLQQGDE

[15] = biological target: Tyrosine-protein kinase ZAP-70 (Homo sapiens) (UniProt P43403); test: Activity of human ZAP70 kinase at 1 uM; procedure, shortened: as §1
[16] = test system: PC-3; test: Increase in mitotis in human PC3 cells assessed as mitotic cell count after 24 hrs; format: functional
Procedure, shortened: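 Cultured cells were exposed to drug for 24 h and stained with MPM2 (mitotic marker) and Hoechst. Cells were imaged on a high-content imaging system, and the percentage of Hoechst-stained cells positive for MPM2 was calculated.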

[17] = organism: Bos taurus; test: Activity of bovine PKA kinase at 1 uM
[18] = biological target: Serine/threonine-protein kinase MRCK beta (Homo sapiens) (UniProt Q9Y5S2); test: Activity of human MRCKbeta kinase at 1 uM
[19] = biological target: Serine/threonine-protein kinase 10 (Homo sapiens) (UniProt O94804); test: Activity of human LOK kinase at 1 uM
[20] = biological target: Vascular endothelial growth factor receptor 3 (Homo sapiens) (UniProt P35916); test: Activity of human Flt4 kinase at 1 uM; procedure, shortened: as §3
[21] = biological target: SRSF protein kinase 1 (Homo sapiens) (UniProt Q96SB4); test: Activity of human SRPK1 kinase at 1 uM; procedure, shortened: as §5
Sequence of SRSF protein kinase 1 (Homo sapiens) (Q96SB4 whole entry): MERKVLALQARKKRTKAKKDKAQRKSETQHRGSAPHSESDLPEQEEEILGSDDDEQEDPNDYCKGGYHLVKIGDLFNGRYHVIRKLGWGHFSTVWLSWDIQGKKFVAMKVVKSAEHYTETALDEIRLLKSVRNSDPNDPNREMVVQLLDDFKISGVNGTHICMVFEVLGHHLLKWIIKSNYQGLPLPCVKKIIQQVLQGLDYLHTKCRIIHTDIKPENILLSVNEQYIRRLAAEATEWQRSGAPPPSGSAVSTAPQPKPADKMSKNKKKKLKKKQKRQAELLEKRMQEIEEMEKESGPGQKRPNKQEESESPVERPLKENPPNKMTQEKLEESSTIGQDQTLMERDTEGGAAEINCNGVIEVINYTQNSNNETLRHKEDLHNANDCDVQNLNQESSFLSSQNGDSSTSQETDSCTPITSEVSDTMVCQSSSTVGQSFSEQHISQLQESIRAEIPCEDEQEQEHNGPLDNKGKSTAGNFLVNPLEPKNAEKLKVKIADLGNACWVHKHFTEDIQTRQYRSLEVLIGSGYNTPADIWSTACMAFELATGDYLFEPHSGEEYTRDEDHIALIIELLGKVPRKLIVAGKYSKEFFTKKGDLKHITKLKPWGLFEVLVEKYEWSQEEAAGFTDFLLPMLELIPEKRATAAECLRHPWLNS

[22] = biological target: Protein-tyrosine kinase 6 (Homo sapiens) (UniProt Q13882); test: Activity of human BRK kinase at 1 uM
[23] = biological target: Ephrin type-B receptor 1 (Homo sapiens) (UniProt P54762); test: Activity of human EphB1 kinase at 1 uM; procedure, shortened: as §3
Sequence of Ephrin type-B receptor 1 (Homo sapiens) (P54762 whole entry): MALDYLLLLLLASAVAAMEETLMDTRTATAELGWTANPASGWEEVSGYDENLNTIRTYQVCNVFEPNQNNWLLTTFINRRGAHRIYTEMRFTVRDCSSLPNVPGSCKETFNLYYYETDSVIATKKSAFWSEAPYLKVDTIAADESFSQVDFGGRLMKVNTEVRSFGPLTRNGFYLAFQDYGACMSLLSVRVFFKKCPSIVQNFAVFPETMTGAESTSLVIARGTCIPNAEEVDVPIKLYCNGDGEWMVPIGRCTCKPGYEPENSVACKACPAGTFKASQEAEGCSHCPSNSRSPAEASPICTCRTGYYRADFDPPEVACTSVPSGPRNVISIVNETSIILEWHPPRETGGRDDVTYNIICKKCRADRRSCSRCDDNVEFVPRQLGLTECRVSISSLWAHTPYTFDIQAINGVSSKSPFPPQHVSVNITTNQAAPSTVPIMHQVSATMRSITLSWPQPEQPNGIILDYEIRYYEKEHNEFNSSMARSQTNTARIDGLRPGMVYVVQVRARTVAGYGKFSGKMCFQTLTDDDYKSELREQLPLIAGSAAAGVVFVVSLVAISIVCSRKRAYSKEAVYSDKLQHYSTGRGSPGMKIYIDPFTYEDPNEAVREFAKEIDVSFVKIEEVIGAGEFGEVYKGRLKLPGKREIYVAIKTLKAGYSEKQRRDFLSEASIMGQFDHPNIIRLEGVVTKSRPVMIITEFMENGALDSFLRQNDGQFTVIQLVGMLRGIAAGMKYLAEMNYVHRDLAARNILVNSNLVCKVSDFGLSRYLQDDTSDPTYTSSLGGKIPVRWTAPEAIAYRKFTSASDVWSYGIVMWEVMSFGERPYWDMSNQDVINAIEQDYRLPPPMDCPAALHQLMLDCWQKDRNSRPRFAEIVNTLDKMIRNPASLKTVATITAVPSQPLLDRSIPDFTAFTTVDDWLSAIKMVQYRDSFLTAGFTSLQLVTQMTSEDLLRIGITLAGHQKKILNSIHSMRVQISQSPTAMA

[24] = biological target: Macrophage colony-stimulating factor 1 receptor (Homo sapiens) (UniProt P07333); test: Activity of human FMS kinase at 1 uM
[25] = biological target: Protein kinase C eta type (Homo sapiens) (UniProt P24723); test: Activity of human PKCeta kinase at 1 uM; procedure, shortened: as §1
[26] = biological target: Serine/threonine-protein kinase Nek3 (Homo sapiens) (UniProt P51956); test: Activity of human NEK3 kinase at 1 uM; procedure, shortened: as §1
Sequence of Serine/threonine-protein kinase Nek3 (Homo sapiens) (P51956 whole entry, canonical isoform): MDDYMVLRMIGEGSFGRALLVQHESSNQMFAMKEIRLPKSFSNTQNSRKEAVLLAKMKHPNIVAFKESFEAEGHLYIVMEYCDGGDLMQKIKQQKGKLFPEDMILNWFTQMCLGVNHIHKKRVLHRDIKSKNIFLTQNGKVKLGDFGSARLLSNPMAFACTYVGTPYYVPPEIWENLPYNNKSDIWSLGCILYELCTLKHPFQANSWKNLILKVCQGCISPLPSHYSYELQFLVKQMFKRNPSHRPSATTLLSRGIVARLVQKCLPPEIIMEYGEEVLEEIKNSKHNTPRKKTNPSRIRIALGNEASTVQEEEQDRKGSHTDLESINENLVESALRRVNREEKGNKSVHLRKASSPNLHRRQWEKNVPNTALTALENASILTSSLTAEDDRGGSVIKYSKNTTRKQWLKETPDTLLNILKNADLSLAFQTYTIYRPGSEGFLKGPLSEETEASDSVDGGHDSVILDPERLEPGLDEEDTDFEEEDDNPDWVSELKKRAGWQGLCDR

[27] = biological target: Phosphatidylinositol 4,5-bisphosphate 3-kinase catalytic subunit gamma isoform (Homo sapiens) (UniProt P48736); test: Activity of human PI 3-kinase gamma at 1 uM; procedure, shortened: as §3
[28] = biological target: Serine/threonine-protein kinase 17A (Homo sapiens) (UniProt Q9UEE5); test: Activity of human DRAK1 kinase at 1 uM; procedure, shortened: as §3
Sequence of Serine/threonine-protein kinase 17A (Homo sapiens) (Q9UEE5 whole entry): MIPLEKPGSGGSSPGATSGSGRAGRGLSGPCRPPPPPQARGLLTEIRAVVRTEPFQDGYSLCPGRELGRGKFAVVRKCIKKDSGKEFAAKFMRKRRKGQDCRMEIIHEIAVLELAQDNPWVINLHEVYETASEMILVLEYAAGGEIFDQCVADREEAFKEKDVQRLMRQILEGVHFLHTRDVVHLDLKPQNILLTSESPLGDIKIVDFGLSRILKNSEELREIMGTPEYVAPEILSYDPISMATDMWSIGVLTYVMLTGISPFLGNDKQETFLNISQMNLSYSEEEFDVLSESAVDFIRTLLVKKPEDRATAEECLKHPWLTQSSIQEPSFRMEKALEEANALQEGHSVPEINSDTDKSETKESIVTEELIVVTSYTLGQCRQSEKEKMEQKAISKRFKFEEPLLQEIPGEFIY

[29] = biological target: Mitogen-activated protein kinase 10 (Homo sapiens) (UniProt P53779); test: Activity of human JNK3 kinase at 1 uM; procedure, shortened: as §3
Sequence of Mitogen-activated protein kinase 10 (Homo sapiens) (P53779 whole entry): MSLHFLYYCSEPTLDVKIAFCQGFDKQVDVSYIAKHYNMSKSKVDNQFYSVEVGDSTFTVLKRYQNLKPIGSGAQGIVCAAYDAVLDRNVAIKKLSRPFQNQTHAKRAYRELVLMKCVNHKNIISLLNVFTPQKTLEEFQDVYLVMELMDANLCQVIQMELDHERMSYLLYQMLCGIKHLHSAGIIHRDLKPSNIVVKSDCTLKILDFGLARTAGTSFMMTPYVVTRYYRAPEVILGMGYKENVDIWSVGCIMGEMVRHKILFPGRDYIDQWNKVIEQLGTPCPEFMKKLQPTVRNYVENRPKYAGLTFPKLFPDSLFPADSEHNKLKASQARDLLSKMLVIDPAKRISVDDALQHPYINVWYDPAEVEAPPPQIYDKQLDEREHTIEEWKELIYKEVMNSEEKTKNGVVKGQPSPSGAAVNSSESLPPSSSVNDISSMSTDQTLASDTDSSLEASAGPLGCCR

[30] = biological target: Ribosomal protein S6 kinase alpha-3 (Homo sapiens) (UniProt P51812); test: Activity of human Rsk2 kinase at 1 uM; procedure, shortened: as §1
[31] = biological target: Serine/threonine-protein kinase PAK 6 (Homo sapiens) (UniProt Q9NQU5); test: Activity of human PAK6 kinase at 1 uM; procedure, shortened: as §1
[32] = biological target: Serine/threonine-protein kinase Sgk2 (Homo sapiens) (UniProt Q9HBY8); test: Activity of human SGK2 kinase at 1 uM; procedure, shortened: as §1
[33] = test system: PC-3; test: Induction of apoptosis in human PC3 cells assessed as PARP cleavage at 0.25 uM after 24 hrs by Western blot method; format: functional, cell-based
[34] = test system: PC-3; test: Cell cycle arrest in human PC3 cells by accumulation at G2/M phase at 1 uM after 48 hrs by flow cytometry relative to control; format: functional; procedure, shortened: as §2
[35] = biological target: MAP kinase-activated protein kinase 3 (Homo sapiens) (UniProt Q16644); test: Activity of human MAPKAP-K3 kinase at 1 uM
Sequence of MAP kinase-activated protein kinase 3 (Homo sapiens) (Q16644 whole entry, looked up): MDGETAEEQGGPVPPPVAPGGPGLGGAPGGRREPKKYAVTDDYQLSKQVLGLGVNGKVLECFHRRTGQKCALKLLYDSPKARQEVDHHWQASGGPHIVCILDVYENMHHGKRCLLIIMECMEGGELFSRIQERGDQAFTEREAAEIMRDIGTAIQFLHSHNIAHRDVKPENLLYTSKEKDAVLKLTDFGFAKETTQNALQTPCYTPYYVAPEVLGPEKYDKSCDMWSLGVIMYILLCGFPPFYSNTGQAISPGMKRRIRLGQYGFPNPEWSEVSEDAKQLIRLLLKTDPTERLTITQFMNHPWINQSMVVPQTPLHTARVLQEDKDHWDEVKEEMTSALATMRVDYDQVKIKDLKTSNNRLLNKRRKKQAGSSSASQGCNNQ

[36] = biological target: Death-associated protein kinase 1 (Homo sapiens) (UniProt P53355); test: Activity of human DAPK1 kinase at 1 uM; procedure, shortened: as §3
[37] = biological target: Fibroblast growth factor receptor 1 (Homo sapiens) (UniProt P11362); test: Activity of human FGFR1 kinase at 1 uM; procedure, shortened: as §3
[38] = biological target: Ribosomal protein S6 kinase alpha-4 (Homo sapiens) (UniProt O75676); test: Activity of human MSK2 kinase at 1 uM; procedure, shortened: as §3
[39] = biological target: Tyrosine-protein kinase Fgr (Homo sapiens) (UniProt P09769); test: Activity of human FGR kinase at 1 uM; procedure, shortened: as §3
[40] = biological target: Ephrin type-B receptor 1 (Homo sapiens) (UniProt P54762); test: Inhibition of EphB1 kinase at 1 uM; procedure, shortened: as §4

SMILES: O=C(O)c1ccc(Nc2ncc3c(n2)-c2ccc(Cl)cc2C(c2c(F)cccc2F)=NC3)cc1 [MLN-8054]
- Activity [1]: 101%
- Activity [2]: 120%
- Activity [3]: 92%
- Activity [4]: 12.9%
- Activity [5]: 73%
- Activity [6]: 122%
- Activity [7]: 98%
- Activity [8]: Active
- IC50 [9]: 1430 nM
- Activity [10]: 7%
- Activity [11]: 110%
- inhibition [12]: 59%
- Activity [13]: 112%
- Activity [14]: 87%
- Activity [15]: 96%
- Activity [16]: 12%
- Activity [17]: 86%
- Activity [18]: 107%
- Activity [19]: 95%
- Activity [20]: 6%
- Activity [21]: 105%
- Activity [22]: 104%
- Activity [23]: 35%
- Activity [24]: 95%
- Activity [25]: 120%
- Activity [26]: 95%
- Activity [27]: 106%
- Activity [28]: 60%
- Activity [29]: 125%
- Activity [30]: 76%
- Activity [31]: 108%
- Activity [32]: 100%
- Activity [33]: Active
- Activity [34]: 59.8%
- Activity [35]: 104%
- Activity [36]: 114%
- Activity [37]: 43%
- Activity [38]: 106%
- Activity [39]: 36%
- inhibition [40]: 65%

Reference: ChEMBL document CHEMBL1147076, “Antitumor activity of MLN8054, an orally active small-molecule inhibitor of Aurora A kinase” (Proc Natl Acad Sci U S A, 2007)
